Compound activity as filed in PubChem BioAssay.
rRNA inh HTS: inhibitors of bacterial rRNA selective over humanized ribosomes; E. coli WT GFP vs humanized-ribosome RFP mutants, fluorescence, 24 h; active compounds read low; DMSO median 0, no signal -100; GFP signal change (wild-type ribosome), % (no concentration beside the values); 350,000 compounds, 1.6% hits; AID 720706;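 active means significant combined selectivity score with lowered wild-type GFP, culture density cut under 30%, mutant RFP and density less affected; inactive means any of these conditions unmet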
ERAP1 inh: blocks human ERAP1 aminopeptidase activity. Q9NZ08. recombinant ERAP1, Leu-AMC fluorescence, 60 min. inhibition, % at 10.7 µM. 340,000 compounds, 0.15% hits. AID 652197;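 active means mean replicate inhibition of at least 30%, or all replicates individually reaching that 30% level; inactive means mean below 30% and not every replicate reaching it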;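 further: 0% = neutral control wells and 100% = L-leucinethiol positive control wells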
Target sequence (Q9NZ08 whole entry, looked up): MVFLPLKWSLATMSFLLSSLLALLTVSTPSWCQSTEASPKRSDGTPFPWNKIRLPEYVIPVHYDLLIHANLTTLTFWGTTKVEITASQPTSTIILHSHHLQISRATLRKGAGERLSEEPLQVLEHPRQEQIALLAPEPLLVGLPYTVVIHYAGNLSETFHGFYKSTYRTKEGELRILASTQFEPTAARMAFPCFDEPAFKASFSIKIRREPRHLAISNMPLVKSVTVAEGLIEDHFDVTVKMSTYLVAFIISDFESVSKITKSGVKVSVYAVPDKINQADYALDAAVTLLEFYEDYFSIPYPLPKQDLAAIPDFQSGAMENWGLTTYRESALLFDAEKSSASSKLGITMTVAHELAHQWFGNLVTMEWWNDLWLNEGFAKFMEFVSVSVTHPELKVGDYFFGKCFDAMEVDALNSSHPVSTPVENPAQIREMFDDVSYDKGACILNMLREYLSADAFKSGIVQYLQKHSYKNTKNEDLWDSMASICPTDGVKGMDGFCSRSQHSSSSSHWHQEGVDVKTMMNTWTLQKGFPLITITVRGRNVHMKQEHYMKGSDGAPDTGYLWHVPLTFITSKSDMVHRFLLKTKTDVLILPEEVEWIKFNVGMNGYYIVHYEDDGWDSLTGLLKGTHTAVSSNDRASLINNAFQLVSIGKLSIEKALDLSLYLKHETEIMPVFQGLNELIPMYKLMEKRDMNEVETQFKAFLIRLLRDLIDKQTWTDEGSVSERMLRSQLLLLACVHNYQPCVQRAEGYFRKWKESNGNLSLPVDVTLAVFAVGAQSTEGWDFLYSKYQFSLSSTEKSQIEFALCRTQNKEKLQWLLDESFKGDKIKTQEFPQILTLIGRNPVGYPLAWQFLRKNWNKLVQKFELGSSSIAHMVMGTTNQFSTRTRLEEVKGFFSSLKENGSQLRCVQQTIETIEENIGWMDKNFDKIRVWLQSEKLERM
FGF22 binding: FGF22 (human) thermal shift binding; Q9HCT0; recombinant FGF22 thermal shift, SYPRO orange fluorescence; percent of sucrose octasulfate shift, DMSO zero; activity (Tm shift, normalised), % at 9.99 µM; 340,000 compounds, 1.5% hits;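 active means mean Tm shift, scaled 0 neutral to 100 positive control, at about 1.3% or above, every replicate too, limit read from the data; inconclusive means no clear call, values can overlap the other calls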
Cneo AK release: causes C. neoformans cell lysis | adenylate kinase release luminescence, 4 h; normalised: neutral wells 0, clomiphene wells 100 | lysis activity, % at 15 µM | 360,000 compounds, 0.2% hits | AID 651654;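 active means mean lysis activity across replicates of at least 80%, whatever share of replicates individually reach that level; inactive means mean lysis activity below 80%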
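Test system: log-phase Cryptococcus neoformans yeast cells; Quantity: yeast cell density of 5 × 10^6 cells/mL; Buffer or medium: YPD; Doses: single compound concentration per well; Timing: 4 h at 37 °C static, read 1 h later; Measured by: AK luminescence; Read-out basis: lysis from increased AK signal; Control set: Clomiphene as positive control.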
PGC1a acetyl inh: PGC1a acetylation modulation, inhibitor mode; U2OS PGC1a acetylation, AlphaScreen anti-acetyl-lysine; with virally co-expressed GCN5 acetyltransferase; inhibition, % at 15.6 µM; 350,000 compounds, 0.17% hits; AID 651687;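 active means every replicate shows inhibition of at least 40%; inconclusive means mean inhibition at least 40% but some replicate below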;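 further: 0% = neutral control wells and 100% = positive control wells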
HIV Env fusion: blocks HIV Env-driven cell-cell fusion. HeLa-JRFL Env/CEM21 cell fusion, luciferase. inhibition, % at 12.3 µM. 360,000 compounds, 1.1% hits. AID 651610;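 active means mean replicate inhibition score of at least 50 and every replicate individually at or above 50; inconclusive means only one of the two criteria met; inactive means mean below 50 and not all replicates reaching 50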;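 further: 0% = plate neutral controls and 100% = maraviroc near 300 nM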
Numbers without * were called inactive; u = inconclusive; x = no result shown; ! = repeats disagree; [ ] = dose if it differs, or a comment. Rows were chosen to be rich in hits. Some 3.5% of all compounds tested hit in one or more screens of this group.

SMILES	rRNA inh HTS	ERAP1 inh	FGF22 binding	Cneo AK release	PGC1a acetyl inh	HIV Env fusion
c1ccc(Oc2ncnc3ccccc23)cc1	15	-1	43*	-1	4	x
CCCS(=O)(=O)NC(=O)C1(C)CCN(C(=O)COc2ccc(Cl)cc2Cl)C1 (stereo not given)	15	0	0	-5	7	56*
CN(C)c1ccc2nc3ccc(=O)cc-3sc2c1	-24	1	-3	-3	-3	66*
CC(C)(CNC(=O)c1cccc(S(=O)(=O)N2CCCCC2)c1)N1CCOCC1	x	-6	0	0	9	63*
Cc1ccc(S(=O)(=O)Nc2cccc3c2O[C@@H](CN(C)Cc2ccc(C(F)(F)F)cc2)[C@@H](C)CN([C@H](C)CO)C3=O)cc1	-1	0	-1	6	3	x
COc1ccc2oc(-c3ccccc3)c(C(=O)O)c2c1	-11	-2	0	x	x	-5
C=CCN1C(=O)c2n[nH]c(COC)c2C1c1ccc2c(c1)OCO2 (stereo not given)	6	4	0	x	x	15
Cc1ccc(C(C)C)c(OCC(=O)N/N=C/C2CCCCC2)c1	3	5	43*	x	x	-1
Cc1cccc(C(=O)OCC(=O)c2c(N)n(CC(C)C)c(=O)n(C)c2=O)c1[N+](=O)[O-]	-6	1	-1	x	x	x
CC(C)NC(=O)Nc1ccc2c(c1)C(=O)N([C@@H](C)CO)C[C@@H](C)[C@@H](CN(C)C(=O)Nc1ccc(C(F)(F)F)cc1)OCCCC[C@@H](C)O2	-1	-2	0	3	-2	79*[16.7 µM]
O=[N+]([O-])c1ccc(O)c(-c2cc(C(F)(F)F)nc(-c3ccccc3)n2)c1	-28	-2	0	-1	x	60*
CC(C)CNC(=O)COC(=O)CCC(=O)c1cccs1	8	2	43*	x	x	8
CNC[C@@H]1Oc2c(N)cccc2C(=O)N([C@@H](C)CO)C[C@@H]1C	2	x	x	x	4	62*[16.7 µM]
CCCc1cc2c(=O)c(-c3cscn3)c(C(=O)OCC)oc2cc1O	-2	-5	43*	0	6	-5
COC(=O)CCC[C@H]1CC2(C[C@H](CCCO[Si](C)(C)C(C)(C)C)N1C(=O)OC(C)(C)C)OCCO2	9	x	0	1	3	74*
CC1c2ccsc2CCN1S(=O)(=O)c1cccs1 (stereo not given)	-29*	4	0	x	x	16
COCCNC(=O)Cn1c(=O)n(Cc2ccc(C(=O)NCc3ccco3)cc2)c(=O)c2ccccc21	x	x	x	0	x	-68
Cc1cc(=O)oc2cc(OCC(=O)N3CCc4ccccc4C3)ccc12	x	x	x	x	-9	x
O=[N+]([O-])c1ccc(Cc2ccccn2)cc1	-3	-1	0	4	5	x
CCN1C[C@@H]2[C@@H]3C(=O)N(Cc4ccccc4)C(=O)[C@@H]3[C@](Cc3ccccc3)(C(=O)OC)N2C1=NCc1ccccc1	-12	0	0	-4	4	-2
Nn1c(SCC(=O)Nc2ccc3c(c2)OCO3)nnc1C(F)(F)F	7	-2	0	x	1	14
COc1ccc(-c2nc(CS(=O)CC(=O)NCc3ccco3)c(C)o2)cc1OC (stereo not given)	-5	4	0	-1	-32	73*
CO[C@H]1CN(C)C(=O)c2ccc(NC(=O)Nc3cc(F)ccc3F)cc2OC[C@@H](C)N(C(=O)c2ccccn2)C[C@H]1C	-2	-2	0	-1	-2	x
CCNC(=O)OCc1cn(-c2ccccc2)nn1	8	-7	44*	x	13	u
O=C(O)CN1C(=O)/C(=C\c2ccccc2OCc2ccccc2)SC1=S	-29	22	1	0	x	-27
SMILES	rRNA inh HTS	ERAP1 inh	FGF22 binding	Cneo AK release	PGC1a acetyl inh	HIV Env fusion
COc1ccc(CCNC(=O)COC(=O)/C=C/c2cccs2)cc1	-5	3	43*	x	-4	-3
Cc1c(C)c2ccc(OCC(=O)Nc3nccs3)cc2oc1=O	-2	-1	0	-12	6	0
Cc1ccccc1CN1CCc2c(OCC(=O)N3CCCc4ccccc43)cccc2C1=O	x	x	x	x	x	28
C[C@H](CO)N1C[C@H](C)[C@H](CN(C)C(=O)C2CCC2)Oc2cc(C3=CCCCC3)ccc2S1(=O)=O	-20	-1	0	5	1	10[16.7 µM]
O=C(COc1ccc(S(=O)(=O)N2CCCCC2)cc1)NCC1CCCO1 (stereo not given)	15	-3	43	x	0	4
O=C(c1ccco1)N1CCN(Cc2cc(=O)c(OCc3ccccc3F)co2)CC1	5	4	66*	x	x	10
S=C(Nc1ccccc1)Nc1ccc(OCc2ccc(Cl)cc2Cl)cc1	x	x	x	5	x	103*
O=C(O)c1cc(-c2ccccc2)n(-c2ccc(F)cc2)n1	-3	2	0	-7	x	3
Cc1cc(S(=O)(=O)NC(C)C)ccc1OCC(=O)Nc1ccc2c(c1)OCCO2	-11	4	0	x	110*	-3
COc1ccc(Cc2noc(CN3CCN(Cc4cccc(Cl)c4)CC3)n2)cc1OC	-14	2	44*	x	-6	9
CCOC(=O)C1CCN(S(=O)(=O)c2ccc(C(C)(C)C)cc2)CC1	3	-5	43*	x	-13	6
Cc1[nH]c(SCC(=O)Nc2cc(S(C)(=O)=O)ccc2Cl)nc1Cc1ccccc1	-22*	-7	0	-1	x	-69
NS(=O)(=O)c1cccc(NC(=O)COC(=O)Cc2ccc(S(=O)(=O)N3CCCCC3)s2)c1	6	1	43*	x	x	-4
CC(=O)N(C)C[C@H]1Oc2cc(C#Cc3ccc(F)cc3)ccc2S(=O)(=O)N([C@H](C)CO)C[C@H]1C	-16	0	0	-4	-5	x
CCOC(=O)Cc1c(C)nc2c(-c3ccc(OC)cc3)c(C)nn2c1C	x	x	x	-1	-19	64*
Cn1nc(SCc2ccccc2)c(=O)[nH]c1=O	-3	4	43*	1	-3	x
Cc1ccc(S(=O)(=O)N2CCCCC2)cc1	1	3	0	-3	x	17
CCS(=O)(=O)c1nc(S(=O)(=O)c2ccc(Cl)cc2)c(NCc2ccccn2)s1	5	-2	44*	x	6	1
C[C@@H]1CCCCO[C@H](CN(C)C)[C@H](C)CN([C@H](C)CO)C(=O)c2cc(NC(=O)CCC(F)(F)F)ccc2O1	3	x	x	x	1	-6[16.7 µM]
Cc1ccc2c(CC(=O)OC3CCOC3=O)coc2c1 (stereo not given)	x	x	x	-5	3	26
Cc1ccc(/C(N)=N/OC(=O)c2ccc(C)cc2Cl)cc1	5	1	0	x	-4	-133
C/C(Nc1ccc(F)cc1)=C(/C#N)C(N)=O	x	x	x	-2	-6	-24
